We go through 18 compounds from ChEMBL document CHEMBL1126198, “A new class of high affinity ligands for the neurokinin A NK2 receptor: psi (CH2NR) reduced peptide bond analogues of neurokinin A4-10” (J Med Chem, 1992).

Starred links: 1 amine or outer side, 2 acyl side, 3 side chain; linkers in the order of their positions; H or OH if unused. Non-standard residues stand in square brackets, D forms with d. Residues, ends and D or L forms follow the SMILES beside them. *: point of attachment. X3 = N[C@@H](CC(=O)O)C(=O)N[C@@H](CO)CN([C@@H](Cc1ccccc1)C(=O)[*:2])[*:1]; Leuψ(CH2NH)PheNH2 = CC(C)C[C@@H](CN[C@@H](Cc1ccccc1)C(N)=O)N*; X9 = CC(C)CC(=O)N(C[C@H](CC(C)C)N*)[C@@H](CC(C)C)C(N)=O; X7 = CCCN(C[C@H](CC(C)C)N*)[C@@H](Cc1ccccc1)C(N)=O; X4 = CC(C)C[C@H](NC(=O)[C@H](CC(C)C)NCCN*)C(N)=O; X2 = CCN(C[C@H](CC(C)C)N*)[C@@H](CC(C)C)C(N)=O; X8 = CC(C)C[C@@H](CN(C)[C@@H](CC(C)C)C(N)=O)N*; X6 = CC(C)C[C@H](NC[C@H](Cc1ccccc1)N*)C(N)=O; X1 = CC(C)C[C@@H](CN[C@@H](CC(C)C)C(N)=O)N*; X5 = O=C(O)CCCN([C@@H](CO)C(=O)[*:2])[*:1]; βAla = NCCC(=O)O

Experiment [1] concerns the target T1, Substance-K receptor (Mesocricetus auratus, UniProt P51144).
T1 sequence (P51144 whole entry): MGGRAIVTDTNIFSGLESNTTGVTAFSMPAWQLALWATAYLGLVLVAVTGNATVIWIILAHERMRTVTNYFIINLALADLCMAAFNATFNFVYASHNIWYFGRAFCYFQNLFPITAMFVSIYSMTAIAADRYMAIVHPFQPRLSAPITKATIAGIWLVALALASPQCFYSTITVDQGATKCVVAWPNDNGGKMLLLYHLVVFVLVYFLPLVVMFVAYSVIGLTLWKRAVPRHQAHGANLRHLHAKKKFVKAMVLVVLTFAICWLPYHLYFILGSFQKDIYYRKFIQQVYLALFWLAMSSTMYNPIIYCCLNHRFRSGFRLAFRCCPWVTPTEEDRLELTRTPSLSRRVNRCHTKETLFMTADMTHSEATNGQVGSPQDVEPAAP
The experiment can be described thus: Competitive inhibition of [125I]NKA binding to hamster urinary bladder Tachykinin receptor 2. Type of experiment: single protein.

Experiment [2] has as its system Cricetinae gen. sp. The experiment can be described thus: Compound was evaluated for the competitive antagonism of NKA-stimulated PI (phosphatidylinositol) turnover in hamster urinary bladder tissue using [3H]inositol as radioligand. The experiment is classed as functional. The following applies: read-out: pA2 (converted). A digest of the protocol: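 Chopped hamster bladder labeled 1 h at 37 °C with [3H]myo-inositol. Assay run at room temperature in Krebs-HEPES (20 mM). Total inositol phosphates isolated on ion-exchange columns eluted sequentially, starting with water. PI turnover ratio = inositol phosphates cpm / organic extraction phase cpm. Basal level taken without NKA; maximum stimulation with 1 μM NKA. Mean ± SEM of separate experiments.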

Regarding `CSCC[C@H](NC(=O)[C@H](CC(C)C)NC(=O)CNC(=O)[C@@H](NC(=O)[C@H](Cc1ccccc1)NC(=O)[C@H](CO)NC(=O)[C@@H](N)CC(=O)O)C(C)C)C(N)=O`, the IC50 (as a rule, the concentration that gives 50% inhibition) in experiment [1] was 0.006 µM. On the same count and under the same terms, to `CC(C)C[C@H](NC(=O)[C@H](CC(C)C)NC(=O)CNC(=O)[C@@H](NC[C@H](Cc1ccccc1)NC(=O)[C@H](CO)NC(=O)[C@@H](N)CC(=O)O)C(C)C)C(N)=O` belongs over 10 µM. The compound `CC(C)C[C@H](NC(=O)[C@H](CC(C)C)NC(=O)CNC[C@@H](NC(=O)[C@H](Cc1ccccc1)NC(=O)[C@H](CO)NC(=O)[C@@H](N)CC(=O)O)C(C)C)C(N)=O` displayed an IC50 in experiment [1] of 5.66 µM. As for `CC(C)C[C@H](NC(=O)[C@H](CC(C)C)NC(=O)CNC(=O)[C@@H](NC(=O)[C@H](Cc1ccccc1)NC(=O)[C@H](CO)NC(=O)[C@@H](N)CC(=O)O)C(C)C)C(N)=O`, in experiment [1], the IC50 is 0.136 µM. As for `CC(C)C[C@H](NC(=O)[C@H](CC(C)C)NCCNC(=O)[C@@H](NC(=O)[C@H](Cc1ccccc1)NC(=O)[C@H](CO)NC(=O)[C@@H](N)CC(=O)O)C(C)C)C(N)=O` (H-DSFV-X4), the concentration for half-maximal inhibition (IC50) in experiment [1] is over 10 µM. `CC(C)C[C@@H](CN[C@@H](CC(C)C)C(N)=O)NC(=O)CNC(=O)[C@@H](NC(=O)[C@H](Cc1ccccc1)NC(=O)[C@H](CO)NC(=O)[C@@H](N)CC(=O)O)C(C)C` (H-DSFVG-X1): in experiment [2], the Kb is 0.2 µM. For the same compound, the IC50 in experiment [1] came to 0.115 µM. For `CCN(C[C@H](CC(C)C)NC(=O)CNC(=O)[C@@H](NC(=O)[C@H](Cc1ccccc1)NC(=O)[C@H](CO)NC(=O)[C@@H](N)CC(=O)O)C(C)C)[C@@H](CC(C)C)C(N)=O` (H-DSFVG-X2), the IC50 in experiment [1] is 0.277 µM.

In experiment [1], `CC(C)C[C@H](NC[C@H](Cc1ccccc1)NC(=O)CNC(=O)[C@@H](NC(=O)[C@H](Cc1ccccc1)NC(=O)[C@H](CO)NC(=O)[C@@H](N)CC(=O)O)C(C)C)C(N)=O` (H-DSFVG-X6) displayed an IC50 of over 10 µM.

In the case of `CC(C)C[C@@H](CN(C)[C@@H](CC(C)C)C(N)=O)NC(=O)CNC(=O)[C@@H](NC(=O)[C@H](Cc1ccccc1)NC(=O)[C@H](CO)NC(=O)[C@@H](N)CC(=O)O)C(C)C` (H-DSFVG-X8), in experiment [1], the IC50 stood at 0.193 µM.

`CC(C)CC(=O)N(C[C@H](CC(C)C)NC(=O)CNC(=O)[C@@H](NC(=O)[C@H](Cc1ccccc1)NC(=O)[C@H](CO)NC(=O)[C@@H](N)CC(=O)O)C(C)C)[C@@H](CC(C)C)C(N)=O` (H-DSFVG-X9) gave an IC50 in experiment [1] of 0.162 µM. `CC(C)C[C@@H](CN[C@@H](Cc1ccccc1)C(N)=O)NC(=O)CNC(=O)[C@@H](NC(=O)[C@H](Cc1ccccc1)NC(=O)[C@H](CO)NC(=O)[C@@H](N)CC(=O)O)C(C)C` (H-DSFVG-{Leuψ(CH2NH)PheNH2}) showed an IC50 in experiment [1] of 0.009 µM. `CC(C)C[C@@H](CN[C@@H](CC(C)C)C(N)=O)NC(=O)CCNC(=O)[C@@H](NC(=O)[C@H](Cc1ccccc1)NC(=O)[C@H](CO)NC(=O)[C@@H](N)CC(=O)O)C(C)C` (H-DSFV[βAla]-X1) registered an IC50 in experiment [1] of 0.108 µM. The same measure, in the same setting: in the case of `CCCN(C[C@H](CC(C)C)NC(=O)CCNC(=O)[C@@H](NC(=O)[C@H](Cc1ccccc1)NC(=O)[C@H](CO)NC(=O)[C@@H](N)CC(=O)O)C(C)C)[C@@H](Cc1ccccc1)C(N)=O` (H-DSFV[βAla]-X7) it was 0.001 µM; in that of `CC(C)C[C@@H](CN[C@@H](Cc1ccccc1)C(N)=O)NC(=O)CCNC(=O)[C@@H](NC(=O)[C@H](Cc1ccccc1)NC(=O)[C@H](CO)NC(=O)[C@@H](N)CC(=O)O)C(C)C` (H-DSFV[βAla]-{Leuψ(CH2NH)PheNH2}), 0.01 µM; in that of `CC(C)C[C@H](NC(=O)[C@H](CC(C)C)NC(=O)CNC(=O)[C@@H](NC(=O)[C@H](Cc1ccccc1)NC[C@H](CO)NC(=O)[C@@H](N)CC(=O)O)C(C)C)C(N)=O` (H-[X3]VGLL-NH2), over 10 µM. In the case of `CC(C)C[C@H](NC(=O)[C@H](CC(C)C)NC(=O)CNC(=O)[C@@H](NC(=O)[C@H](Cc1ccccc1)NC(=O)[C@H](CO)NCCCC(=O)O)C(C)C)C(N)=O` (H-[X5]FVGLL-NH2), in experiment [1], the IC50 was found to be 1.65 µM. In experiment [1], `CSCC[C@H](NC(=O)[C@H](CC(C)C)NC(=O)CNC(=O)[C@@H](NC(=O)[C@H](Cc1ccccc1)NC(=O)[C@H](CO)NC(=O)[C@H](CC(=O)O)NC(=O)[C@@H](NC(=O)[C@H](CCCCN)NC(=O)[C@@H](N)Cc1cnc[nH]1)[C@@H](C)O)C(C)C)C(N)=O` [NEUROKININ A] came in with a 50% inhibitory concentration (IC50) of 0.001 µM. Compared with the last compound, the IC50 is about 1600-fold lower. Compound `CSCC[C@H](NC(=O)[C@H](CC(C)C)NC(=O)CNC(=O)[C@H](Cc1ccccc1)NC(=O)[C@H](Cc1ccccc1)NC(=O)[C@H](CCC(N)=O)NC(=O)[C@H](CCC(N)=O)NC(=O)[C@@H]1CCCN1C(=O)[C@H](CCCCN)NC(=O)[C@@H]1CCCN1C(=O)[C@@H](N)CCCN=C(N)N)C(N)=O` [SUBSTANCE P] registered an IC50 in experiment [1] of 0.148 µM.
